From ChEMBL document CHEMBL3425475, “Identification of indole inhibitors of human hematopoietic prostaglandin D2 synthase (hH-PGDS)” (Bioorg Med Chem Lett, 2015) come the findings set out here.

Converted amounts (≈) assume the structure as drawn.

In general, Kd refers to the free concentration of one partner at which half of the binding sites on the other are occupied at equilibrium, for simple one-to-one binding. A high value points to a looser complex. A word on the IC50: it is the concentration that inhibits the measured activity by half. By solubility is commonly meant how much of the substance goes into solution per volume. A low value points to a poorly soluble substance. Usually EC50 stands for the concentration at which the effect is half-maximal.

Data set [1] has as its target T1, Hematopoietic prostaglandin D synthase (Homo sapiens, UniProt O60760). Briefly: Binding affinity to human HPGDS expressed in Escherichia coli using 1-phenylpyrazole-4-carboxylic acid/6-(3-fluorophenyl)pyridine-3-carboxamide as reporter probe by ligand-observed 1D NMR T1rho binding assay. The procedure, abridged: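 Ligand-observed NMR displacement of reporter molecules from recombinant E. coli-expressed wild-type hH-PGDS. Active-site binding of the reporters was confirmed by competition with a known inhibitor. Kd was calculated from the extent of reporter displacement at two compound concentrations, using the experimentally determined reporter and compound concentrations in an exact mathematical expression. Values are means of at least two independent experiments.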

In data set [2] the target is T1, Hematopoietic prostaglandin D synthase. Briefly: Inhibition human HPGDS expressed in Escherichia coli assessed as reduction in GST enzymatic activity using MCBL and glutathione incubated for 30 mins by fluorescence based assay. An outline of the steps:
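Compound was preincubated 30 min with enzyme at 1.5 µg/ml in 50 mM Tris, 2 mM MgCl2, 0.1% CHAPS. MCBL (0.4 mM, added solution) and glutathione were then added, and fluorescence (ex 360/em 460) was read at once and again after 30 min. Readings were normalised to DMSO wells (0%) and a control inhibitor (100%). Values are means of at least two independent experiments.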

Data set [3] has the same target. Briefly: Binding affinity to human HPGDS expressed in Escherichia coli by isothermal titration calorimetry. The procedure, abridged:
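Recombinant wild-type hH-PGDS, expressed in E. coli and purified by cation exchange and gel filtration. Ligand, typically 500 µM at experimentally determined concentration, titrated in 2 µL aliquots into 30–40 µM protein. Reverse titrations (protein into ligand) used where ligand solubility was low. Values are means of at least two independent experiments.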

Data set [4] has the same target. Briefly: Inhibition fluorescein-conjugated ligand binding to human HPGDS expressed in Escherichia coli by fluorescence polarization assay. An outline of the steps: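 Recombinant E. coli-expressed hH-PGDS. Displacement of a fluorescein-conjugated potent hH-PGDS inhibitor by compound was followed in dose-response by fluorescence polarization, excitation 470 nm and emission 530 nm. The assay was adapted from a commercial kit.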
On the technique in general: In fluorescence polarisation assays a small probe gives low polarisation when free and higher when bound to something large.

Data set [5] can be described thus: Solubility of the compound. Type of data set: physicochemical.
For data set [6], the target named is T1, Hematopoietic prostaglandin D synthase. Kind of data set: Inhibition HPGDS in human MEG01 cells assessed as reduction in PGD2 production incubated for 30 mins followed by stimulation with 5 uM ionomycin for 30 mins by enzyme immunoassay method. In kind it is cell-based, MEG-01. An outline of the steps: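 MEG-01 cells were differentiated with 0.1 µM PMA for 16 h, then plated. Inhibitor was added in concentration response, 10 µM–0.15 nM, for 30 min at 37 °C, followed by 5 µM ionomycin for 30 min at 37 °C. Secreted PGD2 in the medium was quantified by PGD2-MOX EIA.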

T1 sequence (O60760 whole entry): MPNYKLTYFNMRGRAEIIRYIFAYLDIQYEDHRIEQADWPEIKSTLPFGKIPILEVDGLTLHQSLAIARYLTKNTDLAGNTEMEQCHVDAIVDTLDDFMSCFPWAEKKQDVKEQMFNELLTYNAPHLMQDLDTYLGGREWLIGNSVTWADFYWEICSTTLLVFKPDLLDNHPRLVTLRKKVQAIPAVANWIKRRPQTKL

`CN(C)c1ccc(C(=O)NC2CCN(CC(F)(F)F)CC2)cn1` registered a Kd in data set [1] of 14 µM.
Consider `O=C(NC1CCN(CC(F)(F)F)CC1)c1ccc(-c2cc[nH]c(=O)c2)nc1`, for which, in data set [1], binding was characterised by a dissociation constant (Kd) of 0.2 µM. In data set [2], the IC50 amounted to 0.07 µM.
For `O=C(NC1CCN(CC(F)(F)F)CC1)c1ccc(-c2cccc(=O)[nH]2)nc1`, in that order: 0.4 µM and 0.071 µM.
For `O=C(NC1CCN(CC(F)(F)F)CC1)c1ccc(N2CCOCC2)nc1`, in that order: 0.4 µM and 0.32 µM.
`O=C(CCN1CCCCC1)Nc1cncc(-c2cccc3[nH]ccc23)c1`: the Kd in data set [1] was 1 µM. Besides, the IC50 in data set [2] was 0.13 µM.
`O=C(O)c1cnn(-c2ccccc2)c1` displayed a Kd in data set [3] of 140 µM.
`O=C1CN(c2ccc(C(=O)NC3CCN(CC(F)(F)F)CC3)cn2)CCN1` returned a dissociation constant (Kd) in data set [1] of 1 µM. For the same compound, in data set [2], the IC50 is 0.59 µM.
As for `CN(C)CCCC(=O)Nc1cncc(-c2cccc3[nH]ccc23)c1`, the values for the half-inhibitory concentration (IC50) in data set [4] and in data set [2] were 0.82 µM and 0.18 µM, respectively. In data set [1], this compound came in with a Kd of 0.57 µM. Besides, in data set [5], the solubility is 84 µM (≈ 27.1 µg/mL).
In the case of `O=C(NC1CCN(CC(F)(F)F)CC1)c1ccc(-c2cccc(F)c2)nc1`, the Kd was determined as 0.0095 µM in data set [1] and 0.02 µM in data set [3]. Moreover, the EC50 in data set [6] was 0.035 µM. Besides, the solubility in data set [5] worked out at 2.6 µM (≈ 0.992 µg/mL). In addition, in data set [2], the IC50 stood at 0.2 µM.
Consider `CN(C)CCC(=O)Nc1cncc(-c2cccc3[nH]ccc23)c1`, for which the IC50 in data set [4] was 0.46 µM; in data set [2] it was 0.3 µM. Also, the figures for the Kd in data set [1] and in data set [3] were 0.34 µM and 0.21 µM, respectively. Moreover, in data set [6], the EC50 was 0.35 µM. The same compound showed a solubility in data set [5] of 95 µM (≈ 29.3 µg/mL).
In the case of `CC(C)(O)c1nc(-c2ccc(CNC(=O)c3cnc(-c4ccccn4)nc3)cc2)no1`, the Kd in data set [1] came to 0.023 µM; in data set [3] it was 0.035 µM. In addition, the EC50 in data set [6] is 0.074 µM. The IC50 in data set [2] was found to be 0.07 µM.
In turn, `O=C(NC1CCN(CC(F)(F)F)CC1)c1ccc(N2CCCCC2)nc1` displayed a Kd in data set [1] of less than 0.1 µM. The IC50 in data set [2] was determined as 0.048 µM.
In turn, `O=C(Cn1cnnn1)Nc1cncc(-c2cccc3[nH]ccc23)c1` registered a Kd in data set [1] of 0.2 µM. In addition, the IC50 in data set [2] stood at 0.043 µM.
For `O=C(NC1CCN(CC(F)(F)F)CC1)c1ccc(N2CCCC2)nc1`, in that order: 0.2 µM and 0.23 µM.
For `O=C1CC[C@@H](C(=O)Nc2cncc(-c3cccc4[nH]ccc34)c2)N1`, in that order: 0.3 µM and 0.035 µM.
With `c1ccc(-c2ncc(-c3cc[nH]n3)s2)cc1`, the values for the equilibrium dissociation constant (Kd) in data set [1] and in data set [3] were 0.051 µM and 0.3 µM, respectively. In addition, in data set [6], the EC50 is 0.11 µM. Also, in data set [5], the solubility is 1.4 µM (≈ 0.318 µg/mL). For the same compound, in data set [2], the IC50 worked out at 0.023 µM.
Turning to `CCC(=O)Nc1cncc(-c2cccc3[nH]ccc23)c1`, the Kd in data set [1] came out at 0.06 µM. Moreover, in data set [2], the half-inhibitory concentration (IC50) was 0.032 µM.
In data set [3], `NC(=O)c1ccc(-c2cccc(F)c2)nc1` had a Kd of 0.8 µM.
In data set [1], `COc1cc(-c2ccc(C(=O)NC3CCN(CC(F)(F)F)CC3)cn2)ccn1` returned a dissociation constant Kd of 2 µM.
With `O=C(NC1CCN(CC(F)(F)F)CC1)c1ccc(N2CCNCC2)nc1`, the Kd in data set [1] is 13 µM.
Turning to `O=C(NC1CCN(CC(F)(F)F)CC1)c1ccc(Oc2ccccc2)nc1`, in data set [1], binding was put at a Kd of 0.06 µM. For the same compound, the IC50 in data set [2] worked out at 0.031 µM.
With `COc1cccc(-c2ccc(C(=O)NC3CCN(CC(F)(F)F)CC3)cn2)c1`, the results for the IC50 in data set [4] and in data set [2] were 0.21 µM and 0.06 µM, respectively. Also, the values for the Kd in data set [1] and in data set [3] were 0.044 µM and 0.012 µM, respectively. For the same compound, in data set [6], the EC50 was 0.13 µM. The compound also gave a solubility in data set [5] of 4.2 µM (≈ 1.65 µg/mL).
For the compound `COCCCNC(=O)c1nc(-c2cccc3[nH]ccc23)no1`, the IC50 turned out to be 2.9 µM in data set [4] and 0.17 µM in data set [2]. The Kd in data set [1] was determined as 0.65 µM. In data set [5], this compound had a solubility of 77 µM (≈ 23.1 µg/mL).
For `Cn1cncc1CC(=O)Nc1cncc(-c2cccc3[nH]ccc23)c1`, the Kd in data set [1] is less than 20 µM. In addition, the IC50 in data set [2] amounted to 1.2 µM.
In data set [1], `O=C(CCc1cccnc1)Nc1cncc(-c2cccc3[nH]ccc23)c1` returned a Kd of 0.05 µM. Moreover, the IC50 in data set [2] was found to be 0.026 µM.
In data set [1], `O=C(NC1CCN(CC(F)(F)F)CC1)c1ccc(-c2ccc(=O)[nH]c2)nc1` showed a dissociation constant Kd of 10 µM.
